Laboratory results reported in ChEMBL document CHEMBL1821590, “Novel dihydropyrimidines and its pyrazole derivatives: synthesis and pharmacological screening” (Eur J Med Chem, 2011).
In brackets after ≈: the same amount, converted by molar mass.

Legend:
Type in all cases: functional
Metaphire posthuma [1] = assay: Anthelmintic activity against Pheretima posthuma assessed as time taken for parasite death at 0.1% w/v
Method in brief: (§1)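 Earthworms (Pheretima posthuma, spelled Perituma posthuma in text) exposed to test compounds at 0.1, 0.2 and 0.5% w/v. Albendazole served as standard, with an untreated control. Paralysis was recorded as the time until worms became motionless, then time to death was recorded, in minutes. Each value is the mean of three determinations with S.D.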

Metaphire posthuma [2] = assay: Anthelmintic activity against Pheretima posthuma assessed as time taken for parasite death at 0.2% w/v; method in brief: as §1
Aspergillus niger [3] = assay: Antimicrobial activity against Aspergillus niger at 100 ug/ml by paper disc method; conditions: read-out: IZ
Method in brief: (§2)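 Paper disc method against A. niger and C. albicans, with compounds at 25, 50 and 100 µg/mL. Amphotericin-B as standard.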

Metaphire posthuma [4] = assay: Anthelmintic activity against Pheretima posthuma assessed as time taken for complete parasite paralysis at 0.2% w/v
Method in brief: (§3)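 Earthworms (Pheretima posthuma) exposed to test solutions at 0.1, 0.2 and 0.5% w/v; time in minutes to complete paralysis (worms motionless) recorded. Albendazole as standard. Mean of three determinations ± S.D.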

[5] = Antiinflammatory activity assessed as inhibition of albumin denaturation at 100 ug/ml by UV-visible spectrophotometry
Method in brief: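 Compounds dissolved in minimal DMF, diluted in PBS pH 7.4 (final DMF <2.5%). 1 mL test solution (100 µg/mL) plus 1 mL 1% albumin in PBS, 15 min at 27 ± 1 °C, then heated 10 min at 60 ± 1 °C. After cooling, turbidity read at 660 nm. % inhibition = [(Vt/Vc) − 1] × 100 against a no-drug control. Triplicate, averaged. Diclofenac standard.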

Staphylococcus aureus [6] = assay: Antimicrobial activity against Staphylococcus aureus at 50 ug/ml by agar plate diffusion technique; conditions: read-out: IZ
Method in brief: (§4)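 Agar plate diffusion against E. coli, P. aeruginosa, S. aureus and B. subtilis, with compounds at 25, 50 and 100 µg/mL. Streptomycin as standard.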

[7] = Antioxidant activity assessed as hydrogen peroxide scavenging activity after 10 mins
Method in brief: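 H2O2 (20 mM) in PBS pH 7.4. 1 mL of sample or ascorbic acid in methanol (12.5–100 µg/mL) added to 2 mL H2O2 solution. A230 read after 10 min. % inhibition = [1 − (Vt/Vc)] × 100. Triplicate, averaged. IC50 derived from % inhibition across concentrations.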

Escherichia coli [8] = assay: Antimicrobial activity against Escherichia coli at 100 ug/ml by agar plate diffusion technique; conditions: read-out: IZ; method in brief: as §4
Candida albicans [9] = assay: Antimicrobial activity against Candida albicans at 25 ug/ml by paper disc method; conditions: read-out: IZ; method in brief: as §2
Metaphire posthuma [10] = assay: Anthelmintic activity against Pheretima posthuma assessed as time taken for complete parasite paralysis at 0.1% w/v; method in brief: as §3
Staphylococcus aureus [11] = assay: Antimicrobial activity against Staphylococcus aureus at 25 ug/ml by agar plate diffusion technique; conditions: read-out: IZ; method in brief: as §4
Aspergillus niger [12] = assay: Antimicrobial activity against Aspergillus niger at 50 ug/ml by paper disc method; conditions: read-out: IZ; method in brief: as §2
Pseudomonas aeruginosa [13] = assay: Antimicrobial activity against Pseudomonas aeruginosa at 100 ug/ml by agar plate diffusion technique; conditions: read-out: IZ; method in brief: as §4
Pseudomonas aeruginosa [14] = assay: Antimicrobial activity against Pseudomonas aeruginosa at 50 ug/ml by agar plate diffusion technique; conditions: read-out: IZ; method in brief: as §4
Aspergillus niger [15] = assay: Antimicrobial activity against Aspergillus niger at 25 ug/ml by paper disc method; conditions: read-out: IZ; method in brief: as §2
Metaphire posthuma [16] = assay: Anthelmintic activity against Pheretima posthuma assessed as time taken for parasite death at 0.5% w/v; method in brief: as §1
Candida albicans [17] = assay: Antimicrobial activity against Candida albicans at 100 ug/ml by paper disc method; conditions: read-out: IZ; method in brief: as §2
Staphylococcus aureus [18] = assay: Antimicrobial activity against Staphylococcus aureus at 100 ug/ml by agar plate diffusion technique; conditions: read-out: IZ; method in brief: as §4
Bacillus subtilis [19] = assay: Antimicrobial activity against Bacillus subtilis at 25 ug/ml by agar plate diffusion technique; conditions: read-out: IZ; method in brief: as §4
Bacillus subtilis [20] = assay: Antimicrobial activity against Bacillus subtilis at 100 ug/ml by agar plate diffusion technique; conditions: read-out: IZ; method in brief: as §4
Escherichia coli [21] = assay: Antimicrobial activity against Escherichia coli at 50 ug/ml by agar plate diffusion technique; conditions: read-out: IZ; method in brief: as §4
Metaphire posthuma [22] = assay: Anthelmintic activity against Pheretima posthuma assessed as time taken for complete parasite paralysis at 0.5% w/v; method in brief: as §3
Escherichia coli [23] = assay: Antimicrobial activity against Escherichia coli at 25 ug/ml by agar plate diffusion technique; conditions: read-out: IZ; method in brief: as §4
[24] = Antioxidant activity assessed as inhibition of lipid peroxidation using egg lecithin liposomes incubated for 1 hr
Method in brief: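 Egg lecithin (3 mg/mL, phosphate buffer pH 7.4) sonicated 10 min to form liposomes. Sample or ascorbic acid (12.5–100 µg/mL) added. Peroxidation induced with FeCl3 and L-ascorbic acid, 1 h at 37 °C. Stopped with HCl/TCA/TBA/BHA, boiled 15 min, centrifuged, supernatant read at 532 nm. Triplicate. % inhibition vs control. IC50 derived.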

Bacillus subtilis [25] = assay: Antimicrobial activity against Bacillus subtilis at 50 ug/ml by agar plate diffusion technique; conditions: read-out: IZ; method in brief: as §4
[26] = Antioxidant activity assessed as nitric oxide radical scavenging activity after 150 mins
Method in brief: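 10 mM sodium nitroprusside (4 mL), PBS pH 7.4 (1 mL) and sample or ascorbic acid in DMSO (1 mL, 12.5–100 µg/mL), incubated 150 min at 25 °C. Nitrite detected with sulphanilic acid (5 min) then naphthylethylenediamine (30 min, diffused light). Read at […]. Triplicate. % inhibition = [1 − (Vt/Vc)] × 100. IC50 derived from it.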

Pseudomonas aeruginosa [27] = assay: Antimicrobial activity against Pseudomonas aeruginosa at 25 ug/ml by agar plate diffusion technique; conditions: read-out: IZ; method in brief: as §4
Candida albicans [28] = assay: Antimicrobial activity against Candida albicans at 50 ug/ml by paper disc method; conditions: read-out: IZ; method in brief: as §2
[29] = Antioxidant activity assessed as potassium ferricyanide ion reducing power after 20 mins
Method in brief: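 Oyaizu method. Samples or ascorbic acid in DMF (12.5–100 µg/mL) mixed with 0.2 M phosphate buffer pH 6.6 and 1% potassium ferricyanide, 20 min at 50 °C. 10% TCA added, centrifuged. Supernatant mixed with water and 0.1% FeCl3, read at 700 nm. % = [(Vt/Vc) − 1] × 100. IC50 derived.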

Compound	Time (Metaphire posthuma [1])	Time (Metaphire posthuma [2])	zone of inhibition at 100 µg/mL (Aspergillus niger [3])	Time (Metaphire posthuma [4])	inhibition [5]	zone of inhibition at 50 µg/mL (Staphylococcus aureus [6])	IC50 [7]	zone of inhibition at 100 µg/mL (Escherichia coli [8])	zone of inhibition at 25 µg/mL (Candida albicans [9])	Time (Metaphire posthuma [10])	zone of inhibition at 25 µg/mL (Staphylococcus aureus [11])	zone of inhibition at 50 µg/mL (Aspergillus niger [12])	zone of inhibition at 25 µg/mL (Aspergillus niger [15])	Time (Metaphire posthuma [16])	zone of inhibition at 100 µg/mL (Staphylococcus aureus [18])	zone of inhibition at 25 µg/mL (Bacillus subtilis [19])	zone of inhibition at 100 µg/mL (Bacillus subtilis [20])	zone of inhibition at 50 µg/mL (Escherichia coli [21])	zone of inhibition at 25 µg/mL (Escherichia coli [23])	zone of inhibition at 50 µg/mL (Bacillus subtilis [25])	also measured
CSc1nc(-c2ccccc2O)c(C#N)c(=O)n1C	50.82 min	48.34 min	15.4 mm	39.46 min	51.9%	9.33 mm	39 µg/mL (≈ 143 µM)	11.3 mm	8.84 mm	40.28 min	8.14 mm	9.46 mm	8 mm	45.3 min	11.2 mm	12.8 mm	25.5 mm	9.16 mm	6.25 mm	16.9 mm	zone of inhibition at 100 µg/mL (Pseudomonas aeruginosa [13]): 10.8 mm; zone of inhibition at 50 µg/mL (Pseudomonas aeruginosa [14]): 8.16 mm; zone of inhibition at 100 µg/mL (Candida albicans [17]): 20 mm; Time (Metaphire posthuma [22]): 35.14 min; IC50 [24]: 44 µg/mL (≈ 161 µM); IC50 [26]: 58 µg/mL (≈ 212 µM); zone of inhibition at 25 µg/mL (Pseudomonas aeruginosa [27]): 6.36 mm; zone of inhibition at 50 µg/mL (Candida albicans [28]): 12.6 mm; IC50 [29]: 52 µg/mL (≈ 190 µM)
CCOC(=O)c1cnn(-c2nc(-c3ccc(OC)cc3)c(C#N)c(=O)n2C)c1N	67.41 min	63.37 min	20.7 mm	49.46 min	13.6%	15.1 mm	74 µg/mL (≈ 188 µM)	17.4 mm	9.62 mm	52.09 min	10.1 mm	13 mm	11.6 mm	57.93 min	18.6 mm	10.2 mm	18.1 mm	14.7 mm	10.5 mm	14 mm	zone of inhibition at 100 µg/mL (Pseudomonas aeruginosa [13]): 16.1 mm; zone of inhibition at 50 µg/mL (Pseudomonas aeruginosa [14]): 10.2 mm; zone of inhibition at 100 µg/mL (Candida albicans [17]): 19.8 mm; Time (Metaphire posthuma [22]): 45.02 min; IC50 [24]: 68 µg/mL (≈ 172 µM); IC50 [26]: 79 µg/mL (≈ 200 µM); zone of inhibition at 25 µg/mL (Pseudomonas aeruginosa [27]): 8.21 mm; zone of inhibition at 50 µg/mL (Candida albicans [28]): 12.6 mm; IC50 [29]: 59 µg/mL (≈ 150 µM)
CSc1nc(-c2cccs2)c(C#N)c(=O)n1C	45.24 min	47.82 min	22.6 mm	38.48 min	62.1%	8.92 mm	72 µg/mL (≈ 273 µM)	8.78 mm	10.6 mm	39.78 min	6.29 mm	15.6 mm	13 mm	42.34 min	11.1 mm	10.4 mm	18.5 mm	6.29 mm	5.86 mm	12.9 mm	zone of inhibition at 100 µg/mL (Candida albicans [17]): 21.8 mm; Time (Metaphire posthuma [22]): 33.35 min; IC50 [24]: 83 µg/mL (≈ 315 µM); IC50 [26]: 87 µg/mL (≈ 330 µM); zone of inhibition at 50 µg/mL (Candida albicans [28]): 13.8 mm; IC50 [29]: 71 µg/mL (≈ 270 µM)
CN[C@@H]1[C@H](O[C@H]2[C@H](O[C@H]3[C@H](O)[C@@H](O)[C@H](N=C(N)N)[C@@H](O)[C@@H]3N=C(N)N)O[C@@H](C)[C@]2(O)C=O)O[C@@H](CO)[C@H](O)[C@H]1O [STREPTOMYCIN]						22.4 mm		28.7 mm			15.4 mm				29.5 mm	15.1 mm	31.8 mm	21.1 mm	15.8 mm	20.2 mm	zone of inhibition at 100 µg/mL (Pseudomonas aeruginosa [13]): 30.3 mm; zone of inhibition at 50 µg/mL (Pseudomonas aeruginosa [14]): 18.7 mm; zone of inhibition at 25 µg/mL (Pseudomonas aeruginosa [27]): 13.4 mm
CSc1nc(-c2ccco2)c(C#N)c(=O)n1C	60.18 min	55.49 min	23.5 mm	36.59 min	57.2%	9.12 mm	79 µg/mL (≈ 319 µM)	7.82 mm	13 mm	42.68 min	7.06 mm	15.9 mm	12.3 mm	53.98 min	12.6 mm	11.1 mm	15.6 mm	6.12 mm	5.74 mm	12.2 mm	zone of inhibition at 100 µg/mL (Candida albicans [17]): 18.4 mm; Time (Metaphire posthuma [22]): 32.55 min; IC50 [24]: 90 µg/mL (≈ 364 µM); IC50 [26]: 108 µg/mL (≈ 437 µM); zone of inhibition at 50 µg/mL (Candida albicans [28]): 16.8 mm; IC50 [29]: 68 µg/mL (≈ 275 µM)
